T1: Angiotensin-converting enzyme (Rattus norvegicus, UniProt P47820)
T1 sequence (P47820 whole entry): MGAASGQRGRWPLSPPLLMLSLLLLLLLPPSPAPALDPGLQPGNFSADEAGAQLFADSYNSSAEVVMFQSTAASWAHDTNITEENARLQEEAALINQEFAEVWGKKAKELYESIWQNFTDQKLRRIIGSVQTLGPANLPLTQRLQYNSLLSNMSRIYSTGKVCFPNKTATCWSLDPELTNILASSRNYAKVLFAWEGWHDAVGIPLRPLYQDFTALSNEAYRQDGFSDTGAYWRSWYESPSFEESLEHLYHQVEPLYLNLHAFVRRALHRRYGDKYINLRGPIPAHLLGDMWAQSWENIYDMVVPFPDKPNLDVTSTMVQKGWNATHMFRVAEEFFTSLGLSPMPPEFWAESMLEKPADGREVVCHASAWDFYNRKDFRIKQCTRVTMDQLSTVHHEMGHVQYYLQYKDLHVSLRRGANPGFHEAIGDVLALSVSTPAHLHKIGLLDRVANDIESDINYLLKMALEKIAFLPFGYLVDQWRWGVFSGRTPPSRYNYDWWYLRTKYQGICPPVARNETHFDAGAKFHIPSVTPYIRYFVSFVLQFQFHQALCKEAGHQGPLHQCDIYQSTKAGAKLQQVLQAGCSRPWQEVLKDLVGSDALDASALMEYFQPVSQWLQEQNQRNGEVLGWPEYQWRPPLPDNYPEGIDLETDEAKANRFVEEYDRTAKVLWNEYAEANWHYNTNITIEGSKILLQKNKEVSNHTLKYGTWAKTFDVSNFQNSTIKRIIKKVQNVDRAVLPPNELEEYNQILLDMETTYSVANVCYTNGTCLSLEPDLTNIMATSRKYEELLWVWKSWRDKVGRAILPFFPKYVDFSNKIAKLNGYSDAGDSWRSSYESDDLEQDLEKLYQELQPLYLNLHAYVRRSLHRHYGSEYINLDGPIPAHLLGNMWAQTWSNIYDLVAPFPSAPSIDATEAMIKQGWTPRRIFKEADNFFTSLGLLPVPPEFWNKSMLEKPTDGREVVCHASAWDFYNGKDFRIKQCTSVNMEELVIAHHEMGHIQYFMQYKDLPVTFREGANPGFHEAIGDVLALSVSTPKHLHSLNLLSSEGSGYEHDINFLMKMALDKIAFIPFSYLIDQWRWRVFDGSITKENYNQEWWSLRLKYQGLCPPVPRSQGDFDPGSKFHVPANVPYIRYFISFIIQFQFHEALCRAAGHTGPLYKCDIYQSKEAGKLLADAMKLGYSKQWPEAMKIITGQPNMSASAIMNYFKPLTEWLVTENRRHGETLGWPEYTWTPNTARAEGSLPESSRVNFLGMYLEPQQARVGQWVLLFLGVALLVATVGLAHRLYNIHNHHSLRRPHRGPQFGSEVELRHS

B1: Angiotensin-converting enzyme (Rattus norvegicus), P47820 (protein)
chain: T1 sequence (P47820 whole entry)

Substrate in one series: CN(CC(=O)NO)C(=O)C1CCCCC1C(=O)O
Nature of the series: Michaelis-Menten's constant for the hydrolysis of hippuryl-glycyl-glycine by rat serum ACE at the concentration of 12 nM. It is filed as cell-free.
Settings: not given
The procedure, abridged:
(§1)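 For rat serum ACE kinetics, the dependence of hippurylglycylglycine hydrolysis rate on substrate concentration was measured at increasing inhibitor concentrations. Apparent Km and Vmax were derived for each inhibitor level.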
B1: the Km – broadly, the substrate concentration at which the rate is half of its maximum – was 129 mM.

Substrate in the next series: CN(CC(=O)NO)C(=O)C1CCCCC1C(=O)O
As to the kind of experiment: Michaelis-Menten's constant for the hydrolysis of hippuryl-glycyl-glycine by rat serum Angiotensin I Converting Enzyme at the concentration of 6 nM. It counts as cell-free.
Settings: not given
The procedure, abridged: as §1
Consider B1, for which the Michaelis constant (Km) was 62 mM.

In another series the target is T1, Angiotensin-converting enzyme. As to the kind of experiment: In vitro inhibitory activity against rat serum angiotensin I converting enzyme using hippuryl-glycyl-glycine as substrate. It counts as cell-free.
Settings: not given
In the case of `CN(CC(=O)NOCc1ccccc1)C(=O)C1CCCCC1C(=O)O` (cis isomer), the IC50 – broadly, the concentration needed to halve the response being measured – was greater than 150000 nM.
The same measure, in the same setting: to `O=C(O)C1CCCC1C(=O)NCCS` (stereo unspecified) belongs 11000 nM; to `CC(C)N(CC(=O)NO)C(=O)C1CCCCC1C(=O)O` (trans isomer), 500 nM.
Molecule `CN(CC(=O)NOCc1ccccc1)C(=O)C1CCCC1C(=O)O` (stereo unspecified) registered an IC50 greater than 150000 nM.
Same read-out and setting: to `CN(CC(=O)NO)C(=O)C1CCCCC1C(=O)O` (stereo in doubt; 16a) belongs 23500 nM.
Same read-out and setting: to `O=C(CNC(=O)C1CCCCC1C(=O)O)NO` (trans isomer) belongs 1500 nM.
The molecule `CCN(CC(=O)NOCc1ccccc1)C(=O)C1CCCCC1C(=O)O` (cis isomer) yielded a half-inhibitory concentration (IC50) greater than 150000 nM.
On to `CN(CC(=O)NO)C(=O)C1CCCC1C(=O)O` (stereo unspecified), for which the half-maximal inhibitory concentration (IC50) was 1400 nM.
Same read-out and setting: to `CCN(CC(=O)O)C(=O)C1CCCCC1C(=O)O` (stereo in doubt; 7e) belongs 97000 nM; to `CCCN(CC(=O)O)C(=O)C1CCCCC1C(=O)O` (stereo unspecified), greater than 150000 nM; to `CCCN(CC(=O)NO)C(=O)C1CCCCC1C(=O)O` (cis isomer), 400 nM.
Molecule `CN(CC(=O)NO)C(=O)C1CCCCC1C(=O)O` (cis isomer) showed an IC50 of 12 nM.
Same read-out and setting: to `CN(CC(=O)NO)C(=O)C1CCCCC1C(=O)O` (stereo in doubt; 21b) belongs 1800 nM.
On the same count and under the same terms, to `O=C(O)C1CCCCC1C(=O)CCS` (stereo unspecified) belongs 1400 nM.
On to `O=C(O)C1CCCCC1C(=O)NCCS` (stereo in doubt; 8b), for which half-maximal inhibition (IC50) was put at 10000 nM.
The same measure, in the same setting: under `CCN(CC(=O)NO)C(=O)C1CCCCC1C(=O)O` (stereo in doubt; 21c) stands 28 nM; under `CCCN(CC(=O)NO)C(=O)C1CCCCC1C(=O)O` (trans isomer), 150 nM.
`O=C(O)CNC(=O)C1CCCCC1C(=O)O` (stereo unspecified) returned an IC50 greater than 150000 nM.
The molecule `CCN(CC(=O)NO)C(=O)C1CCCCC1C(=O)O` (trans isomer) showed an IC50 of 14 nM.
In turn, `CN(CC(=O)O)C(=O)C1CCCCC1C(=O)O` (cis isomer) came in with an IC50 greater than 150000 nM.
Turning to `CCN(CC(=O)NOCc1ccccc1)C(=O)C1CCCCC1C(=O)O` (trans isomer), the IC50 was greater than 150000 nM.
`CC(CC(=O)NO)C(=O)N1CCC[C@H]1C(=O)O` (stereo partly specified) registered an IC50 of 600 nM.
The same measure, in the same setting: to `CCN(CC(=O)NO)C(=O)C1CCCCC1C(=O)O` (stereo in doubt; 10g) belongs 18 nM; to `O=C(CNC(=O)C1CCCCC1C(=O)O)NOCc1ccccc1` (stereo in doubt; 9b), greater than 150000 nM; to `CCN(CC(=O)NO)C(=O)C1CCCCC1C(=O)O` (cis isomer), 57 nM.
`CN(CC(=O)NOCc1ccccc1)C(=O)C1CCCCC1C(=O)O` (stereo in doubt; 9e) registered an IC50 greater than 150000 nM.
`CN(CC(=O)NO)C(=O)C1CCCCC1C(=O)O` (stereo in doubt; 21a) registered an IC50 of 7 nM.
Consider `CN(CC(=O)NO)C(=O)C1CCCCC1C(=O)O` (stereo in doubt; 16b), for which it took 24 nM to reach half-maximal inhibition (IC50).
Same read-out and setting: under `CCN(CC(=O)O)C(=O)C1CCCC1C(=O)O` (cis isomer) stands greater than 150000 nM; under `O=C(O)CCC(=O)N1CCCC1C(=O)O` (stereo unspecified), 624000 nM; under `CCN(CC(=O)NO)C(=O)C1CCCCC1C(=O)O` (stereo in doubt; 21d), 2900 nM.
The same measure, in the same setting: under `O=C(CNC(=O)C1CCCCC1C(=O)O)NO` (cis isomer) stands 3000 nM.
The molecule `O=C(O)C1CCCCC1C(=O)CCS` (trans isomer) registered an IC50 of 1700 nM.
The molecule `CN(CC(=O)NO)C(=O)C1CCCCC1C(=O)O` (trans isomer) showed an IC50 of 45 nM.
Still for that read-out and setting: under `CCN(CC(=O)O)C(=O)C1CCCCC1C(=O)O` (stereo in doubt; 7d) stands 75000 nM; under `O=C(CNC(=O)C1CCCCC1C(=O)O)NOCc1ccccc1` (cis isomer), greater than 150000 nM.
In turn, `O=C(O)C1CCCCC1C(=O)NCCS` (trans isomer) yielded an IC50 greater than 150000 nM.
On the same count and under the same terms, under `CCN(CC(=O)NO)C(=O)C1CCCCC1C(=O)O` (stereo in doubt; 16c) stands 2900 nM.

The species entered for another series is Rattus norvegicus. Nature of the series: Maximum rate for the hydrolysis of hippuryl-glycyl-glycine by rat serum ACE at the concentration of 3 nM. It counts as ADME. Particulars: 0.003 µM. The gist of the method:
as §1
For `CN(CC(=O)NO)C(=O)C1CCCCC1C(=O)O` (stereo in doubt; 21a), the Vmax amounted to 1.25 uM min-1 ml-1.

Substrate in another series: CN(CC(=O)NO)C(=O)C1CCCCC1C(=O)O
As to the kind of experiment: Michaelis-Menten's constant for the hydrolysis of hippuryl-glycyl-glycine by rat serum ACE at the concentration of 3 nM.
Settings: not given
The gist of the method: as §1
Take B1: the Km came to 43 mM.

The species entered for another series is Rattus norvegicus. As to the kind of experiment: Maximum rate for the hydrolysis of hippuryl-glycyl-glycine by rat serum ACE. It is filed as ADME.
Settings: not given
The procedure, abridged:
as §1
As to `CN(CC(=O)NO)C(=O)C1CCCCC1C(=O)O` (stereo in doubt; 21a), the Vmax was 1.31 uM min-1 ml-1.

The species entered for a further series is Rattus norvegicus. As to the kind of experiment: Maximum rate for the hydrolysis of hippuryl-glycyl-glycine by rat serum ACE at the concentration of 12 nM. It counts as ADME. Particulars: 0.012 µM. The gist of the method:
as §1
For `CN(CC(=O)NO)C(=O)C1CCCCC1C(=O)O` (stereo in doubt; 21a), the Vmax was determined as 1.36 uM min-1 ml-1.

Substrate in a further series: CN(CC(=O)NO)C(=O)C1CCCCC1C(=O)O
As to the kind of experiment: Michaelis-Menten's constant for the hydrolysis of hippuryl-glycyl-glycine by rat serum ACE.
Settings: not given
It counts as cell-free. The gist of the method: as §1
For B1, the Km was 21 mM.

The species entered for a further series is Rattus norvegicus. Nature of the series: Maximum rate for the hydrolysis of hippuryl-glycyl-glycine by rat serum ACE at the concentration of 6 nM (mean +/- SEM). It counts as ADME. Particulars: 0.006 µM. The procedure, abridged: as §1
Turning to `CN(CC(=O)NO)C(=O)C1CCCCC1C(=O)O` (stereo in doubt; 21a), the Vmax is given as 1.16 uM min-1 ml-1.

Values taken from ChEMBL document CHEMBL1126616, “1,2-Cyclomethylenecarboxylic monoamide hydroxamic derivatives. A novel class of non-amino acid angiotensin converting enzyme inhibitors” (J Med Chem, 1993).
